Laboratory results from ChEMBL document CHEMBL1147130, “Dihydropyridopyrazinones and dihydropteridinones as corticotropin-releasing factor-1 receptor antagonists: structure-activity relationships and computational modeling” (J Med Chem, 2007).
pIC50: −log10 of the molar value.

Each compound was assayed against T1, Corticotropin-releasing factor receptor 1 (Rattus norvegicus, UniProt P35353) (assay: Displacement of [125I]Tyr-o-CRF from CRF1 receptor in rat frontal cortex homogenates).
T1 sequence (P35353 whole entry): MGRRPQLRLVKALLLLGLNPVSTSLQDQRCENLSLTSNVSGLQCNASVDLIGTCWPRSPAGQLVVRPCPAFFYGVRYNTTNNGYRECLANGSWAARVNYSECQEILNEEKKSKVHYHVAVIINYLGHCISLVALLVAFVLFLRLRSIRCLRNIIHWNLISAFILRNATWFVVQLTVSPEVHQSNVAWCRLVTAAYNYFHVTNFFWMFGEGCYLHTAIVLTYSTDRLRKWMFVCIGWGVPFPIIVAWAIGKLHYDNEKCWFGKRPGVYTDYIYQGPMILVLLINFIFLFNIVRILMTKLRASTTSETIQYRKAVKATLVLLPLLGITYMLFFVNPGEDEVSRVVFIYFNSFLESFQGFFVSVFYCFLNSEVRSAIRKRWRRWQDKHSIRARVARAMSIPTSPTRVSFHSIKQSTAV
Assay type: tissue-based
Summary of the method: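 Bound ligand collected by filtration on PEI-treated glass fiber filters and gamma counted. Nonspecific binding defined with 1 µM DMP696.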
`CCCCN(CC)c1nc(C)nc2c1NC(=O)CN2c1ccc(OC)nc1OC` gave a pIC50 of 7.22. For `CCCCN(CC)c1nc(C)nc2c1NCCN2c1ccc(C#N)cc1C`, the pIC50 was 6.99. `CCCN(CCOC)c1cc(C)nc2c1NC(=O)CN2c1cc(OC)c(OC)cc1C` gave a pIC50 of 7.37. With `CCCCN(CC)c1cc(C)nc2c1NCCN2c1ccc(OC)nc1OC` the pIC50 was 8.66. In the case of `CCCCN(CC)c1nc(C)nc2c1NC(=O)CN2c1ccc(OC)cc1C`, the pIC50 was 7.02. Work on `CCCCN(CC)c1nc(C)nc2c1NCCN2c1ccc(OC)cc1C` yielded a pIC50 of 7.93. `CCCCN(CC)c1nc(C)nc2c1NC(=O)CN2c1ccc(C(C)=O)cc1C` gave a pIC50 of 6.15. `CCCN(CCOC)c1nc(C)nc2c1NCCN2c1cc(OC)c(OC)cc1C` was tested, and the pIC50 was 6.68. With `CCCCN(CC)c1nc(C)nc2c1NCCN2c1ccc(OC)nc1OC` the pIC50 was 8.00. Work on `CCCCN(CC)c1cc(C)nc2c1NC(=O)CN2c1ccc(C(C)=O)cc1C` yielded a pIC50 of 8.24. `CCCCN(CC)c1cc(C)nc2c1NCCN2c1ccc(C(C)=O)cc1C` showed a pIC50 of 8.09. `CCCCN(CC)c1nc(C)nc2c1NCCN2c1ccc(C(C)=O)cc1C` showed a pIC50 of 6.76. `CCCCN(CC)c1cc(C)nc2c1NC(=O)CN2c1ccc(C#N)cc1C` showed a pIC50 of 8.48. In the case of `CCCCN(CC)c1cc(C)nc2c1NCCN2c1ccc(OC)cc1C`, the pIC50 was 8.38. `CCCN(CCOC)c1cc(C)nc2c1NCCN2c1cc(OC)c(OC)cc1C` gave a pIC50 of 7.06. In the case of `CCCCN(CC)c1cc(C)nc2c1NCCN2c1ccc(C#N)cc1C`, the pIC50 was 8.46. Compound `CCCCN(CC)c1nc(C)nc2c1NC(=O)CN2c1ccc(C#N)cc1C` has a pIC50 of 6.24.
